{"source": "ChEMBL document CHEMBL1144441", "about": "“Identification of a novel cardenolide (2''-oxovoruscharin) from Calotropis procera and the hemisynthesis of novel derivatives displaying potent in vitro antitumor activities and high in vivo tolerance: structure-activity relationship analyses” (J Med Chem, 2005)", "key": {"A549": {"system": "A549", "assay": "Concentration required for 50% growth inhibition of human A549 cancer cell lines after 3 days of culture", "format": "functional, cell-based", "settings": "A549, 72 h", "how_it_was_run": "(§1)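 MTT overall-growth assay on the five lines. Cells were plated for 24 h at 10 000–40 000 cells/mL, depending on cell type. Nine concentrations from 10^-9 to 10^-5 M in semilog steps were applied for 72 h. Formazan was read at 570 nm against a 630 nm reference, in sextuplicate. IC50 = concentration reducing overall growth by 50% versus untreated control.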"}, "U373 MG": {"system": "U373 MG", "assay": "Concentration required for 50% growth inhibition of human U373 cancer cell lines after 3 days of culture", "format": "functional, cell-based, U-373MG ATCC", "settings": "72 h", "how_it_was_run": "as §1"}, "LoVo": {"system": "LoVo", "assay": "Concentration required for 50% growth inhibition of human LoVo cancer cell lines after 3 days of culture", "format": "functional, cell-based", "settings": "72 h", "how_it_was_run": "as §1"}, "Mus musculus": {"system": "Mus musculus", "assay": "Maximum tolerated dose after intraperitoneal administration in mouse (period of 28 days)", "format": "functional", "how_it_was_run": "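Healthy, non-tumour-bearing B6D2F1 mice given one acute intraperitoneal dose, three mice per dose group, doses 5, 10, 20, 40, 80, 120 and 160 mg/kg. Survival and body weight followed for 28 days after injection. MTD is the highest single dose causing no deaths over the period.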"}, "[1]": {"assay": "Concentration required for 50% growth inhibition of human Hs 683 cancer cell lines after 3 days of culture", "format": "functional, cell-based", "settings": "72 h", "how_it_was_run": "as §1"}, "HCT-15": {"system": "HCT-15", "assay": "Concentration required for 50% growth inhibition of human HCT-15 cancer cell lines after 3 days of culture", "format": "functional, cell-based", "settings": "HCT-15, 72 h", "how_it_was_run": "as §1"}, "[2]": {"target": "Sodium/potassium-transporting ATPase subunit alpha-1 (Sus scrofa, UniProt P05024)", "assay": "In vitro inhibitory activity against porcine Na+/K+-ATPase", "how_it_was_run": "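Porcine cerebral cortex Na+/K+-ATPase (3 × 10-3 units), preincubated 30 min at 37 °C in 30 mM Tris-HCl pH 7.4, 5 mM MgCl2 with inhibitor (1 to 50 000 nM). ADP formation coupled via pyruvate kinase/lactate dehydrogenase, excess phosphoenolpyruvate, to NADH oxidation.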"}}}
{"smiles": "C[C@@H]1C[C@@]2(N=C(N)CS2)C2(O[Si](C)(C)C)O[C@@H]3C[C@@]4(CO[Si](C)(C)C)[C@@H](CC[C@@H]5[C@@H]4CC[C@]4(C)[C@@H](C6=CC(=O)OC6)CC[C@]54CO)C[C@H]3O[C@@H]2O1", "note": "(some centres not stated)", "values": [{"measurement": "IC50", "setting": "A549", "value": 2.58, "unit": "µM"}, {"measurement": "IC50", "setting": "U373 MG", "value": 4.62, "unit": "µM"}, {"measurement": "IC50", "setting": "LoVo", "value": 3.85, "unit": "µM"}, {"measurement": "MTD", "setting": "Mus musculus", "value": ">160", "unit": "mg/kg"}, {"measurement": "IC50", "setting": "[1]", "value": 1.11, "unit": "µM"}, {"measurement": "IC50", "setting": "HCT-15", "value": 3.66, "unit": "µM"}, {"measurement": "IC50", "setting": "[2]", "value": 4.08, "unit": "µM"}]}
